Converted amounts (≈) assume the structure as drawn.

The record followed here is ChEMBL document CHEMBL1154333, “Xanthepinone, an antimicrobial polyketide from a soil fungus closely related to Phoma medicaginis” (2009).

One experiment deals with Rhizomucor miehei. Briefly: Inhibition of conidial germination in Mucor miehei. In kind it is functional. A digest of the protocol:
(§1)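 Conidia from 10-day-old cultures were pelleted (1000g, 10 min) and resuspended in distilled water. Each well held 0.5 × 10⁴ conidia in 0.2 mL distilled water and was incubated 16 h at 28 °C. Germinated conidia were counted under an inverted microscope: triplicates, 3 × 100 conidia. The value is the IC100, the concentration for complete germination inhibition.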

The test system of the next experiment is Candida albicans. Briefly: Antifungal activity against Candida albicans by serial dilution test. The class given is functional. In outline:
(§2)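 Yeasts tested by serial dilution in YMG medium (glucose 1%, malt extract 1%, yeast extract 0.4%).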

A further experiment relates to Eremothecium coryli. Briefly: Antifungal activity against Nematospora coryli by serial dilution test. The class given is functional. A digest of the protocol: as §2
The next experiment has as its system Escherichia coli. Briefly: Antibacterial activity against Escherichia coli K-12 by serial dilution test. In kind it is functional. In outline: (§3)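 Serial broth dilution in nutrient broth.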
Experiment [1] deals with Enterobacter cloacae subsp. dissolvens. Briefly: Antibacterial activity against Enterobacter dissolvens by serial dilution test. In kind it is functional. In outline:
as §3

Another experiment concerns Pseudomonas fluorescens. Briefly: Antibacterial activity against Pseudomonas fluorescens by serial dilution test. In kind it is functional. In outline: as §3
Another experiment relates to Brevibacillus brevis. Briefly: Antibacterial activity against Bacillus brevis ATCC 9999 by serial dilution test. The class given is functional. In outline: as §3
In a further experiment the test system is Penicillium chrysogenum. Briefly: Inhibition of conidial germination in Penicillium notatum. In kind it is functional. In outline: as §1
The test system of a further experiment is Botrytis cinerea. Briefly: Inhibition of conidial germination in Botrytis cinerea. The class given is functional. A digest of the protocol: as §1
For another experiment, the system named is Micrococcus luteus. Briefly: Antibacterial activity against Micrococcus luteus by serial dilution test. In kind it is functional. In outline: as §3
For the next experiment, the system named is Saccharomyces cerevisiae. Briefly: Antifungal activity against Saccharomyces cerevisiae by serial dilution test. The class given is functional. In outline: as §2
The next experiment has as its system Proteus vulgaris. Briefly: Antibacterial activity against Proteus vulgaris by serial dilution test. The class given is functional. A digest of the protocol:
as §3

Another experiment concerns Pyricularia grisea. Briefly: Inhibition of conidial germination in Magnaporthe grisea. The class given is functional. A digest of the protocol:
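M. grisea strain 70-15, grown on CM medium. Conidia were harvested from plates kept at 28 °C on a 16 h light/8 h dark cycle (24 °C in the dark). They were pelleted (1000g, 10 min) and resuspended in distilled water. Each well held 0.5 × 10⁴ conidia/0.2 mL water, 16 h at 28 °C. Germinated conidia were counted microscopically: triplicates, 3 × 100. Value given as IC100.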

The test system of the next experiment is Phytophthora infestans. Briefly: Inhibition of conidial germination in Phytophthora infestans. In kind it is functional. In outline: as §1
The next experiment concerns HeLa S3. Briefly: Cytotoxicity against human HeLaS3 cells at 50 ug/ml. In kind it is functional, cell-based.
A further experiment has as its system Bacillus subtilis. Briefly: Antibacterial activity against Bacillus subtilis ATCC 6633 by serial dilution test. The class given is functional. In outline: as §3
For a further experiment, the system named is HepG2. Briefly: Cytotoxicity against human HepG2 cells at 50 ug/ml. In kind it is functional, cell-based.
Another experiment concerns Staphylococcus aureus. Briefly: Antibacterial activity against Staphylococcus aureus by serial dilution test. In kind it is functional. A digest of the protocol: as §3
Another experiment relates to Paecilomyces variotii. Briefly: Inhibition of conidial germination in Paecilomyces variotii. In kind it is functional. In outline: as §1

As for `C[C@@H]1[C@H](O)[C@@H](C)/C=C/C=C/C=C/C=C/C=C/C=C/C=C/[C@H](O[C@@H]2O[C@H](C)[C@@H](O)[C@H](N)[C@@H]2O)C[C@@H]2O[C@](O)(C[C@@H](O)C[C@@H](O)[C@H](O)CC[C@@H](O)C[C@@H](O)CC(=O)O[C@H]1C)C[C@H](O)[C@H]2C(=O)O` [AMPHOTERICIN B], the MIC (usually the least concentration at which growth counts as inhibited) in the experiment on Rhizomucor miehei (Rhizomucor miehei) is 5 µg/mL (≈ 5.41 µM); against Candida albicans, 10 µg/mL (≈ 10.8 µM); with Eremothecium coryli, 15 µg/mL (≈ 16.2 µM).

Take `COC(=O)C1(O)C(=O)C(C)=COc2oc3cccc(O)c3c(=O)c21` (stereo not drawn) [XANTHEPINONE]: the IC100 in the experiment on Rhizomucor miehei was found to be 25 µg/mL; with Penicillium chrysogenum, 25 µg/mL; in the experiment on Botrytis cinerea it was 10 µg/mL; in the experiment with Pyricularia grisea it was 2 µg/mL; in the experiment with Phytophthora infestans, 5 µg/mL; in the experiment with Paecilomyces variotii it was 50 µg/mL. The MIC in the experiment with Escherichia coli was more than 50 µg/mL; in experiment [1] it was more than 50 µg/mL; in the experiment with Pseudomonas fluorescens, more than 50 µg/mL; in the experiment on Candida albicans it was 50 µg/mL (≈ 150 µM); in the experiment with Brevibacillus brevis it was more than 50 µg/mL; against Micrococcus luteus it was more than 50 µg/mL. The MIC in the experiment on Saccharomyces cerevisiae is 25 µg/mL (≈ 75.2 µM); against Proteus vulgaris, 50 µg/mL (≈ 150 µM); in the experiment with Bacillus subtilis, more than 50 µg/mL; in the experiment with Staphylococcus aureus it was 50 µg/mL (≈ 150 µM); against Eremothecium coryli it was 10 µg/mL (≈ 30.1 µM). Besides, the Activity entry in the experiment with HeLa S3 and in the experiment on HepG2 was “Not toxic” each time.

For the compound `CN[C@@H]1[C@H](O[C@H]2[C@H](O[C@H]3[C@H](O)[C@@H](O)[C@H](N=C(N)N)[C@@H](O)[C@@H]3N=C(N)N)O[C@@H](C)[C@]2(O)C=O)O[C@@H](CO)[C@H](O)[C@H]1O.CN[C@@H]1[C@H](O[C@H]2[C@H](O[C@H]3[C@H](O)[C@@H](O)[C@H](N=C(N)N)[C@@H](O)[C@@H]3N=C(N)N)O[C@@H](C)[C@]2(O)C=O)O[C@@H](CO)[C@H](O)[C@H]1O.O=S(=O)(O)O.O=S(=O)(O)O.O=S(=O)(O)O` [STREPTOMYCIN SULFATE], in the experiment on Proteus vulgaris, it took 5 µg/mL to inhibit growth (MIC).
